Assay outcomes: PubChem, The Scripps Research Institute Molecular Screening Center
This is a sample that favours compounds with a hit; in the whole collection about 2.5% have one here.
ABHD4 inh = inhibitors of mouse ABHD4; actives 0.54% (n = 370,000); Q8VD66; inhibition, % at 8.92 µM; AID 720543; purified mABHD4, FP-Rh probe fluorescence polarization;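 active = inhibition exceeding the mean over every tested compound plus 3 SD, cut at about 30% in these data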
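Material: mouse ABHD4 enzyme, wild type; Benchmarks: S159A mutant high control, sample median low control; Buffer or medium: HEPES pH 7.0, NaCl, Pluronic buffer; Signal: fluorescence polarization; Read-out: percent inhibition of probe binding, normalized to plate controls; Timing: pre-incubation 45 min, probe exposure 60 min, at 25 °C; Dosing: 8.92 µM, single dose.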
HTRA1 inh = inhibitors of human serine peptidase HTRA1. Q92743. recombinant HTRA1, FP-rhodamine activity-based probe, fluorescence polarization. inhibition, % at 5.96 µM. actives 0.5% (n = 340,000); in the data active = inhibition above about 36%
SIAE inh = blocks human sialic acid acetylesterase; SIAE FP-Rh probe binding, fluorescence polarization; inhibition, % at 9.66 µM; actives 0.69% (n = 370,000);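 active = inhibition above a cutoff: mean of compounds within the control limits plus 3 SD of those, cut at about 17% in these data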
TCR CD3 inh = inhibitors of human TCR-CD3 interaction; actives 0.37% (n = 360,000); inhibition, % at 9.4 µM; AID 651800; TAMRA-labeled TCR probe fluorescence, biochemical; in the data active = inhibition above about 19%;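 also: recombinant mutant TCR 2C K166C tagged with TAMRA read by polarization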
PRMT1 FP inh = PRMT1 (human) inhibition, primary screen; AID 652257; actives 1.3% (n = 370,000); recombinant PRMT1, activity-based probe fluorescence polarization; inhibition, % at 2.79 µM; Q99873;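 active = inhibition above about 21% made by adding two undisclosed values, limit read from the data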
Target sequence (Q99873 whole entry, looked up): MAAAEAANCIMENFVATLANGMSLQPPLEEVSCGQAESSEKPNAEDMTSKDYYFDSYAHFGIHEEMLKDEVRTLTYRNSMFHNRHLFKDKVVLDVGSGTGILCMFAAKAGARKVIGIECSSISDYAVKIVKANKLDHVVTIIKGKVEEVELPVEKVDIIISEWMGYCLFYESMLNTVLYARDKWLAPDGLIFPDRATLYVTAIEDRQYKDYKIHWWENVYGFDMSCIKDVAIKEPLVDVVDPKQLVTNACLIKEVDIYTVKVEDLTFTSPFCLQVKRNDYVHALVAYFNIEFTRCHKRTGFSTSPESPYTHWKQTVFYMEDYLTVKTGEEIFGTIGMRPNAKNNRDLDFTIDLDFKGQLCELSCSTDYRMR
PRMT1 inh conf = PRMT1 (human) inhibition, FP confirmation; shares compounds with PRMT1 FP inh; recombinant His-PRMT1, activity-based probe fluorescence polarization; inhibition, % at 2.79 µM; actives 42% (n = 3,300);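 active = mean inhibition across replicates above the hit cutoff derived for the earlier primary screen, cut at about 22% in these data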
ABHD4 confirm = confirmation of mouse ABHD4 inhibitors; purified mABHD4, FP-Rh probe fluorescence polarization; actives 55% (n = 1,800); AID 720658; inhibition, % at 8.92 µM; shares compounds with ABHD4 inh;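 active = mean inhibition across replicates above the hit cutoff set in the primary screen, cut at about 30% in these data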
SIAE confirm = human SIAE inhibition, confirmation. shares compounds with SIAE inh. SIAE FP-Rh activity-based probe, fluorescence polarization. inhibition, % at 9.66 µM. actives 13% (n = 2,300);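 active = mean inhibition of the replicates above the hit cutoff set in the primary screen, cut at about 17% in these data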;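 also: inhibitors lower polarization as more probe stays unbound to SIAE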
Numbers stand for hits; – = inactive; · = no result given.

SMILES	ABHD4 inh	HTRA1 inh	SIAE inh	TCR CD3 inh	PRMT1 FP inh	ABHD4 confirm	others
O=C1C(Cl)=CC(=Nc2ccc(O)cc2)C=C1Cl	32.2	–	21.0	–	21.9	57.9
CCCC(C)n1[nH]c(=O)c2c1NC(=O)CSC2c1ccc(OC)cc1 (centres undefined)	–	–	–	–	–	·
CCOC(=O)C1SC2(C(F)(F)F)CC1(O)c1c(C)cc(C)nc1O2 (centres undefined)	–	–	–	–	73	·	PRMT1 inh conf=63
CS(=O)(=O)c1ccc(C2=C(CNC(=O)c3nccs3)[C@H]3CC[C@@H](C2)N3Cc2ccco2)cc1	–	–	–	–	–	·
CN1CCc2cc(O)cc3c2[C@H]1Cc1ccc(O)c(O)c1-3	57	–	–	–	79	–
C=CCNC(=O)c1c(N)n(Cc2ccco2)c2nc3ccccc3nc12	–	–	–	–	25	·	PRMT1 inh conf=–
CN1/C(=C\C=C2C(=O)NC(=S)NC2=O)C(C)(C)c2ccccc21	–	–	60	–	–	·	SIAE confirm=153
O=C(N/N=C/c1c(O)n(Cc2ccc(F)cc2)c(=O)[nH]c1=O)c1ccccc1O	33.7	–	–	–	–	51.7
O=c1cc(C(F)(F)F)c2cc3c4c(c2o1)CCCN4CCC3	–	–	18	–	101	·	SIAE confirm=–
O=C(N/N=C/c1c(O)n(Cc2ccccc2)c(=O)[nH]c1=O)c1ccccc1O	60.8	–	28.1	74.0	–	38.3	SIAE confirm=–
Cc1ccc(-c2cc(-c3ccc(C)cc3)[n+](C)o2)cc1	–	–	18	–	–	·	SIAE confirm=–
O=C(NCCN1CCC2(CC1)C(=O)NCN2c1ccccc1)c1cc(C(F)(F)F)ccc1C(F)(F)F	–	·	–	–	–	·
CC(C)N1C(=O)/C(=C/C=C/c2ccco2)C(=O)N(Cc2ccco2)C1=O	–	–	–	–	29.3	·	PRMT1 inh conf=–
O=C(O)C(Br)Br	–	·	–	–	–	·
C=CC1C[N+]2(C)CCC1CC2C(O)c1ccnc2ccccc12 (centres undefined)	–	·	–	–	–	·
CC1C2Cc3ccc(O)cc3C1(C)CCN2CC1CC1 (centres undefined)	–	·	–	–	–	·
COC(=O)C1=C(c2ccc(OCc3ccccc3)cc2)C[C@@H]2CC[C@H]1N2C(=O)NCc1ccc(OC)c(OC)c1	46	–	–	–	–	58
N#CC1=C(N)Oc2c(c(=O)oc3ccccc23)C1c1ccc([N+](=O)[O-])o1 (centres undefined)	–	–	22	–	–	·	SIAE confirm=–
CCN(CC)c1ccc(N=Cc2c(O)n(-c3ccc(OC)cc3)c(=O)[nH]c2=O)cc1	38	–	–	–	–	–
C=CCn1c(O)c(C(C)=Nc2ccc(N(C)C)cc2)c(=O)[nH]c1=O	–	–	–	–	–	·
N#Cc1ccc2nc(-c3ccc(CN4CCC(n5nnc6ccccc65)CC4)cc3)c(-c3ccccc3)nc2c1	–	·	–	–	–	·
CC1CN1P(=S)(c1ccccc1)N1CC1C (centres undefined)	–	–	–	–	36	·	PRMT1 inh conf=–
CCN(CC)c1ccc(N=Cc2c(O)n(-c3ccccc3C)c(=O)[nH]c2=O)cc1	64.2	60.3	–	–	27.6	–	PRMT1 inh conf=–
C=CCn1c(O)c(C(CC)=Nc2ccc3c(c2)CCC3)c(=O)[nH]c1=O	–	–	–	–	–	·
C[C@H]1CNCCN1c1ccc(N2CC[C@H](O)C2)c(C#N)c1	–	·	–	–	–	·
SMILES	ABHD4 inh	HTRA1 inh	SIAE inh	TCR CD3 inh	PRMT1 FP inh	ABHD4 confirm	others
O=c1[nH]c(=S)n(-c2ccccc2F)c(O)c1C=Nc1ccc(N2CCOCC2)cc1	58	–	–	–	–	–
CC1=NN(c2ccccc2)C(=O)C1/C=C1/C(=O)NC(=O)N(c2cc(C)cc(C)c2)C1=O (centres undefined)	–	–	75	–	–	·	SIAE confirm=–
CC(C)C[C@@H]1COc2cccc(N3CCN(C)CC3)c2S(=O)(=O)N1	–	·	–	–	–	·
COc1cc2c(cc1OC)-c1c(OC)c(OC)cc3c1[C@H](C2)[N+](C)(C)CC3	–	–	18	–	–	·	SIAE confirm=–
Cc1[nH]c2ccccc2c1CN1CCCCC1	–	–	–	–	–	·
CN(C)C(=S)SSC(=S)N(C)C	–	–	–	–	87	·	PRMT1 inh conf=102
O=C(CNC(=O)OCc1ccccc1)NC(Cc1ccccc1)P(=O)(Oc1ccccc1)Oc1ccccc1 (centres undefined)	–	·	–	·	–	·
C[C@@H]1CNCCN1c1ccc(N2CC[C@H](O)C2)c(C#N)c1	–	·	–	–	–	·
O=[N+]([O-])c1cc(S(=O)(=O)c2ccc(O)c([N+](=O)[O-])c2)ccc1O	39.9	–	–	–	–	31.1
CC1(C)OC(c2ccccc2)=C/C(=C/C=C2C(=O)NC(=S)NC2=O)O1	–	·	–	–	–	·
Fc1cccc(-c2ccc3c(c2)CN(C(=S)NCCc2ccccc2)Cc2cnnn2-3)c1	–	·	–	–	–	·
Cc1ccccc1-n1c(O)c(C=Nc2ccc(N(C)C)cc2)c(=O)[nH]c1=O	40	–	–	–	21	–
O=c1[nH]c(=O)n(CCC2=CCCCC2)c(O)c1/C=N/N1CCOCC1	–	–	–	–	–	·
Cn1cccc1/C=C1/C(=O)NC(=S)N(Cc2ccc(F)cc2)C1=O	49	45	–	–	27	57	PRMT1 inh conf=65
C[C@H](NC(=O)OCc1ccccc1)[P+](=O)O	–	·	–	·	–	·
COc1ccc2[nH]c(C)c(CCNCc3cccnc3)c2c1	33.7	–	22.1	–	120.0	–	PRMT1 inh conf=–;SIAE confirm=–
COc1ccc(/C=N/N=C(/N)N[N+](=O)[O-])c(OC)c1	–	–	–	–	–	·
CCOc1cccc(=NC2CCCCC2)c2c(C)n(C)c(C)c12	–	·	–	–	47	·	PRMT1 inh conf=–
CCn1c(O)c(/C=N/NC(=O)c2ccncc2)c(=O)[nH]c1=S	–	–	–	–	–	·
COc1ccccc1N	–	·	–	–	–	·
CC1=NCCc2c1[nH]c1cc(O)ccc21	–	–	–	–	118.9	·	PRMT1 inh conf=124.7
O=C(NCCN1CCC2(CC1)C(=O)NCN2c1ccccc1)c1ccc(F)cc1F	–	·	–	–	–	·
Cc1cc2c(C(F)(F)F)cc(=O)oc2c2c1NCCC2	–	–	–	–	38	·	PRMT1 inh conf=58
O=P1(c2ccccc2)CC=CC1	–	·	–	–	–	·
O=C(N/N=C/C1C(=O)NC(=S)N(c2ccccc2)C1=O)c1cc(Br)c(O)c(Br)c1 (centres undefined)	42	–	–	–	–	48
